In ChEMBL document CHEMBL4229356, “Synthesis and antikinetoplastid evaluation of bis(benzyl)spermidine derivatives” (Eur J Med Chem, 2018):

Columns and labels:
[1] = Selectivity index, ratio of CC50 for mouse RAW264.7 cells to IC50 for Trypanosoma brucei gambiense FeoITMAP/1893; format: toxicity; conditions: read-out: Ratio CC50/IC50
[2] = Selectivity index, ratio of CC50 for mouse RAW264.7 cells to IC50 for Leishmania donovani LV9 axenic amastigotes incubated for 72 hrs by resazurin dye based assay; format: toxicity; conditions: read-out: Ratio CC50/IC50
[3] = system: Trypanosoma brucei gambiense; assay: Trypanocidal activity against Trypanosoma brucei gambiense FeoITMAP/1893 after 72 hrs by resazurin dye based assay; format: functional, organism-based; conditions: FeoITMAP/1893, 72 h
Summary of the method: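 T. b. gambiense Feo was grown in supplemented IMDM with 10% FBS. Cells at 4.10⁴/mL were exposed 72 h at 37 °C, 5% CO2 in the dark to two-fold dilutions. Resazurin (450 µM solution) was added for 6 h and read at OD570/OD600. Result given as IC50; pentamidine was the reference.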

Leishmania donovani [4] = assay: Antiparasitic activity against Leishmania donovani LV9 axenic amastigotes incubated for 72 hrs by resazurin dye based assay; format: functional, organism-based; conditions: LV9, 72 h
Summary of the method: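 LV9 axenic amastigotes were derived from promastigotes in M-199 at pH 5.5, 37 °C, 5% CO2, and used in log phase. Cells at 10⁶/mL were exposed 72 h to two-fold dilutions from 100 to 0.02 μM. Resazurin was then added for 24 h in the dark and read at OD570/OD600. IC50 is relative to excipient-only controls; miltefosine was the reference.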

[5] = Cytotoxicity against mouse RAW264.7 cells assessed as reduction in cell viability after 48 hrs by resazurin assay; format: cell-based
Summary of the method: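 RAW 264.7 macrophages at 2.10⁴/well were preincubated 24 h, then exposed 48 h at 37 °C, 5% CO2 to two-fold dilutions in DMEM. Resazurin was added for 4 h in the dark and read at OD570/OD600. Result given as CC50.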

Leishmania donovani [6] = assay: Antiparasitic activity against Leishmania donovani LV9 axenic intramacrophage amastigotes infected in mouse RAW264.7 cells incubated for 48 hrs by Sybr Green 1 dye based fluorescence assay; format: functional, organism-based; conditions: LV9, RAW264.7, 48 h
Summary of the method: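 RAW 264.7 cells at 2.10⁴/well were infected 24 h with axenic amastigotes at a 16:1 parasite to macrophage ratio, then extracellular parasites were removed. Cells were treated 48 h with two-fold dilutions from 100 µM. They were then lysed (freeze-thaw, proteinase K, 55 °C overnight) and total DNA read by SYBR Green I fluorescence against untreated infected cells. Result given as IC50.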

[7] = Selectivity index, ratio of CC50 for mouse RAW264.7 cells to IC50 for Leishmania donovani LV9 axenic intramacrophage amastigotes infected in mouse RAW264.7 cells; format: toxicity, cell-based; conditions: read-out: Ratio CC50/IC50
Mus musculus = assay: Toxicity in Swiss mouse assessed as death at 100 mg/kg, ip administered as single dose measured up to 30 days; format: organism-based; conditions: in vivo, 720 h
Summary of the method: (§1)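 Swiss mice infected ip with 10,000 T. b. brucei CMP trypanosomes, randomly grouped (six per batch), then given one ip dose of 100 or 10 mg/kg; controls received pentamidine, melarsamine or excipient. Parasitemia followed at days 2, 3, 4 and 30; deaths recorded by day post-treatment; efficacy as mean survival time minus that of excipient-treated controls (days ± SD).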

[8] = system: Trypanosoma brucei brucei; assay: Antitrypanosomal activity against Trypanosoma brucei brucei CMP infected in Swiss mouse assessed as change in mean survival time at 100 mg/kg, ip administered as single dose measured up to 30 days; format: functional; summary of the method: as §1
[9] = target: Trypanothione reductase (Trypanosoma brucei brucei) (UniProt P39051); assay: Inhibition of Trypanosoma brucei trypanothione reductase at 40 uM using 100 uM TS2 as substrate in presence of NADPH by spectrophotometric method relative to control
Summary of the method: (§2)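 Recombinant T. brucei TryR (5-10 mU) in 40 mM Hepes, 1 mM EDTA, pH 7.5, with 100 μM NADPH, 5% DMSO, at 25 °C. Inhibitor was fixed at 40 μM; TS2 at 100 or 40 μM started the reaction. NADPH consumption was followed at 340 nm and % inhibition taken against DMSO-matched controls. Run in triplicate, mean ± SD.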

[10] = target: Trypanothione reductase (Trypanosoma brucei brucei) (UniProt P39051); assay: Inhibition of Trypanosoma brucei trypanothione reductase at 40 uM using 40 uM TS2 as substrate in presence of NADPH by spectrophotometric method relative to control; summary of the method: as §2
Leishmania donovani [11] = assay: Antiparasitic activity against Leishmania donovani amastigotes
[12] = Stability in human plasma by HPLC analysis; format: ADME, cell-free; conditions: read-out: Stability
Summary of the method: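 Human plasma was diluted 10-fold in PBS and incubated with 1 mM compound solutions for 0, 2 and 12 h at 37 °C. Samples were quenched with ice-cold acetonitrile, centrifuged, filtered and analysed by C18 reversed-phase HPLC at 25 °C.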

Trypanothione reductase [13] = target: T1, Trypanothione reductase (Trypanosoma brucei brucei, UniProt P39051); assay: Inhibition of Trypanosoma brucei trypanothione reductase using TS2 as substrate in presence of NADPH by spectrophotometric method
Trypanothione reductase [14] = target: T1, Trypanothione reductase; assay: Mixed-type inhibition of Trypanosoma brucei trypanothione reductase assessed as enzyme-inhibitor-substrate complex using varying levels of TS2 as substrate in presence of NADPH by Lineweaver-Burk plot analysis
Summary of the method: (§3)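 TryR assay in Hepes/EDTA buffer pH 7.5 with 100 μM NADPH at 25 °C, started with TS2 and read at 340 nm. Inhibition type was assigned from a Lineweaver-Burk plot.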

Trypanothione reductase [15] = target: T1, Trypanothione reductase; assay: Mixed-type inhibition of Trypanosoma brucei trypanothione reductase assessed as enzyme-inhibitor complex using varying levels of TS2 as substrate in presence of NADPH by Lineweaver-Burk plot analysis; summary of the method: as §3

T1 sequence (P39051 whole entry): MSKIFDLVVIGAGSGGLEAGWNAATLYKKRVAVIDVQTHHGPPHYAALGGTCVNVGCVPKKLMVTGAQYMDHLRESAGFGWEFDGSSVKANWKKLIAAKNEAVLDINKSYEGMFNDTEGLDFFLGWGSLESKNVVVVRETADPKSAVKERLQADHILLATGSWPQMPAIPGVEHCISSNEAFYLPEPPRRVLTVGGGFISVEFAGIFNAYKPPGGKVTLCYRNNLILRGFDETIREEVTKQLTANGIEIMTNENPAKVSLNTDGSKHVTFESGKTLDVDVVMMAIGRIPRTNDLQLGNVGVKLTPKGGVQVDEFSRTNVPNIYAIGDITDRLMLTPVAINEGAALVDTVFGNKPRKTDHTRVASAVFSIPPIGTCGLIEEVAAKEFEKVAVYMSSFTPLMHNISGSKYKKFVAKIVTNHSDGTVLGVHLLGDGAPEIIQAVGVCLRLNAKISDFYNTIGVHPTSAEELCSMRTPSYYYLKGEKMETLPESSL
Sequence of Trypanothione reductase (Trypanosoma brucei brucei) (P39051 whole entry, looked up): as the sequence (P39051 whole entry) above

Structure (SMILES) | selectivity ratio [1] | selectivity ratio at 72 h [2] | IC50 [3] [µM] | IC50 (Leishmania donovani [4]) [µM] | CC50 at 48 h [5] [µM] | IC50 (Leishmania donovani [6]) [µM] | selectivity ratio [7] | Activity (Mus musculus) | Survival [8] [days] | inhibition [9] [%] | inhibition [10] [%] | IC50 (Leishmania donovani [11]) [µM] | half-life [12] [h] | IC50 (Trypanothione reductase [13]) [µM] | Ki (Trypanothione reductase [14]) [µM] | Ki (Trypanothione reductase [15]) [µM]
CC(C)(C)OC(=O)NCCCCNCCCN(Cc1cccc(-c2ccccc2)c1)Cc1cccc(-c2ccccc2)c1 | > 2.9 | > 1.2 | 33.9 | 79.5 | > 100 | > 100 |  |  |  |  |  |  |  |  |  | 
NCCCCNCCCN(Cc1cccc(-c2ccccc2)c1)Cc1cccc(-c2ccccc2)c1 | 3.5 |  | 8.7 | 35.7 | 30.3 | 27.8 | 1.1 |  |  |  |  |  |  |  |  | 
NCCCCNCCCN(Cc1ccsc1)Cc1ccsc1 | 8.6 |  | 6.1 | > 100 | 52.8 | 59.1 |  |  |  |  |  |  |  |  |  | 
NCCCCNCCCN(Cc1ccc(F)cc1)Cc1ccc(F)cc1 | 9.4 |  | 3.5 | 70.3 | 33.1 | 35.8 |  |  |  |  |  |  |  |  |  | 
CC(C)(C)OC(=O)NCCCCNCCCN(Cc1ccc(-c2ccccc2)cc1)Cc1ccc(-c2ccccc2)cc1 | > 6.9 | > 2.6 | 14.4 | 38.5 | > 100 | 41.7 | > 2.4 |  |  |  |  |  |  |  |  | 
CC(C)(C)OC(=O)NC1CCC(N(CCCN(Cc2ccc(F)cc2)Cc2ccc(F)cc2)CCCN(Cc2ccc(F)cc2)Cc2ccc(F)cc2)CC1 (configuration not stated) | > 23.8 | > 9.8 | 4.2 | 10.2 | > 100 | 17.2 | > 5.8 |  |  |  |  |  |  |  |  | 
CC(C)(C)OC(=O)NCCCCNCCCN(Cc1ccccc1)Cc1ccccc1 | 20.8 |  | 0.6 | 14.6 | 12.5 | 3.4 | 3.7 |  |  |  |  |  |  |  |  | 
CC(C)(C)OC(=O)NCCCCN(CCCN(Cc1ccccc1)Cc1ccccc1)CCCN(Cc1ccccc1)Cc1ccccc1 | 41.7 | 5 | 0.3 | 2.5 | 12.5 | 1.5 | 8.3 |  |  |  |  |  |  |  |  | 
N=C(N)c1ccc(OCCCCCOc2ccc(C(=N)N)cc2)cc1.O=S(=O)(O)CCO.O=S(=O)(O)CCO [PENTAMIDINE ISETHIONATE] |  |  |  |  |  |  |  | Non-Toxic | >30 |  |  |  |  |  |  | 
Cl.Cl.NCCS[As](SCCN)c1ccc(Nc2nc(N)nc(N)n2)cc1 |  |  |  |  |  |  |  | Non-Toxic | >30 |  |  |  |  |  |  | 
CC(C)(C)OC(=O)NCCCCNCCCN(Cc1ccc(F)cc1)Cc1ccc(F)cc1 | 4.3 |  | 2 | 14.7 | 8.7 | 14.5 |  |  |  |  |  |  |  |  |  | 
NCCCCN(CCCN(Cc1ccc(F)cc1)Cc1ccc(F)cc1)CCCN(Cc1ccc(F)cc1)Cc1ccc(F)cc1 | 15 |  | 0.1 | 2 | 1.5 | 6.5 |  |  |  | 30 | > 60 |  |  |  |  | 
CC(C)(C)OC(=O)NCCCCN(CCCN(Cc1ccc(F)cc1)Cc1ccc(F)cc1)CCCN(Cc1ccc(F)cc1)Cc1ccc(F)cc1 | 6.3 | 1.8 | 1.9 | 6.6 | 12 | 16.6 |  |  |  |  |  |  |  |  |  | 
NCCCCNCCCN(Cc1ccc(OCc2ccccc2)cc1)Cc1ccc(OCc2ccccc2)cc1 | > 2.8 | > 1.4 | 35.5 | 72.2 | > 100 | > 100 |  |  |  |  |  | > 3.9 |  |  |  | 
CC(C)(C)OC(=O)NCCCCNCCCN(Cc1ccc2ccccc2c1)Cc1ccc2ccccc2c1 | 5.4 | 1.1 | 0.8 | 3.8 | 4.3 | 6.1 |  |  |  | 45 | 60 |  |  |  |  | 
CC(C)(C)OC(=O)NC1CCC(NCCCN(Cc2ccccc2)Cc2ccccc2)CC1 (configuration not stated) | 7.3 |  | 0.7 | 14.2 | 5.1 | 5.4 |  |  |  |  |  |  |  |  |  | 
CC(C)(C)OC(=O)NCCCCNCCCN(Cc1ccsc1)Cc1ccsc1 | 10.9 |  | 1.5 | 25.3 | 16.4 | 21.1 |  |  |  |  |  |  |  |  |  | 
NCCCCNCCCN(Cc1ccc(-c2ccccc2)cc1)Cc1ccc(-c2ccccc2)cc1 | 21 | 1.1 | 0.2 | 3.9 | 4.2 | 7.1 |  |  |  |  |  |  | > 12 |  |  | 
NC1CCC(N(CCCN(Cc2ccc(F)cc2)Cc2ccc(F)cc2)CCCN(Cc2ccc(F)cc2)Cc2ccc(F)cc2)CC1 (configuration not stated) |  |  | 10.4 | 15.7 | 4.5 | 4.2 | 1.1 |  |  |  |  |  |  |  |  | 
CC(C)(C)OC(=O)NCCCCNCCCN(Cc1ccc(OCc2ccccc2)cc1)Cc1ccc(OCc2ccccc2)cc1 | 7.1 | 1.3 | 4.7 | 26.4 | 33.3 | 42 |  |  |  |  |  |  |  |  |  | 
CC(C)(C)OC(=O)NC1CCC(NCCCN(Cc2ccc(F)cc2)Cc2ccc(F)cc2)CC1 (configuration not stated) | 8.4 |  | 0.5 | 6.8 | 4.2 | 6.8 |  |  |  |  |  |  |  |  |  | 
NCCCCNCCCN(Cc1ccccc1)Cc1ccccc1 | 2 |  | 8.8 | > 100 | 17.7 | 27.4 |  |  |  |  | > 50 | 25 | > 12 | 8.8 | 20 | 7.5
NCCCCN(CCCN(Cc1ccccc1)Cc1ccccc1)CCCN(Cc1ccccc1)Cc1ccccc1 | 1.3 |  | 0.9 | 57.3 | 1.2 | 22.4 |  |  |  |  |  |  |  |  |  | 
NCCCCNCCCN(Cc1ccc2ccccc2c1)Cc1ccc2ccccc2c1 | 12.2 |  | 0.4 | 5 | 4.9 | 8.7 |  |  |  |  | 47 |  |  |  |  | 
NC1CCC(NCCCN(Cc2ccccc2)Cc2ccccc2)CC1 (configuration not stated) | 3.6 |  | 2.1 | > 100 | 7.6 | 6.6 | 1.1 |  |  |  |  |  |  |  |  | 
